Assay results from ChEMBL document CHEMBL1926577, “Novel 1,3,4-heterodiazole analogues: synthesis and in-vitro antitumor activity” (2012).

How the values were obtained:
Format in all cases: functional
CCRF-CEM = experiment: Growth inhibition of human CCRF-CEM cells at 10 uM after 48 hrs by coulter counter method; settings: read-out: GI
Method in brief: (§1)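 NCI 60-cell-line panel, single dose. Compound dissolved first in DMSO, then diluted in phosphate-buffered saline so that every final dilution held under 1% DMSO. Duplicate wells received cells at 6 × 10⁴ cells/ml. Controls held PBS/DMSO at the same dilution. Plates were incubated 48 h at 37 °C under 5% CO₂. Cells were then diluted 10-fold in saline and counted on a Coulter counter, with counts corrected for the dilution. Results are given as percent growth inhibition.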

HL-60(TB) = experiment: Growth inhibition of human HL-60(TB) cells at 10 uM after 48 hrs by coulter counter method; settings: HL-60, 48 h, read-out: GI
Method in brief: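 Single-dose screen on the NCI 60-line panel (leukemia subpanel). Compound is dissolved in DMSO and diluted in PBS, with final DMSO below 1%. Duplicate wells hold 6 × 10⁴ cells/ml at 37 °C, 5% CO₂, for 48 h. Cells are counted by Coulter counter after 10-fold saline dilution. Read-out is percent growth versus PBS/DMSO controls, expressed as % growth inhibition.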

K562 = experiment: Growth inhibition of human K562 cells at 10 uM after 48 hrs by coulter counter method; settings: K562, 48 h, read-out: GI; method in brief: as §1
MOLT-4 = experiment: Growth inhibition of human MOLT4 cells at 10 uM after 48 hrs by coulter counter method; settings: MOLT-4, 48 h, read-out: GI; method in brief: as §1
RPMI-8226 = experiment: Growth inhibition of human RPMI8226 cells at 10 uM after 48 hrs by coulter counter method; settings: RPMI-8226, 48 h, read-out: GI; method in brief: as §1
SR = experiment: Growth inhibition of human SR cells at 10 uM after 48 hrs by coulter counter method; settings: read-out: GI; method in brief: as §1
A549 = experiment: Growth inhibition of human A549 cells at 10 uM after 48 hrs by coulter counter method; settings: A549, 48 h, read-out: GI; method in brief: as §1
EKVX = experiment: Growth inhibition of human EKVX cells at 10 uM after 48 hrs by coulter counter method; settings: read-out: GI; method in brief: as §1
NCI-H226 = experiment: Growth inhibition of human NCI-H226 cells at 10 uM after 48 hrs by coulter counter method; settings: NCI-H226, 48 h, read-out: GI; method in brief: as §1
NCI-H23 = experiment: Growth inhibition of human NCI-H23 cells at 10 uM after 48 hrs by coulter counter method; settings: NCI-H23, 48 h, read-out: GI; method in brief: as §1
NCI-H322M = experiment: Growth inhibition of human NCI-H322M cells at 10 uM after 48 hrs by coulter counter method; settings: read-out: GI; method in brief: as §1
NCI-H522 = experiment: Growth inhibition of human NCI-H522 cells at 10 uM after 48 hrs by coulter counter method; settings: NCI-H522, 48 h, read-out: GI; method in brief: as §1
HCT-116 = experiment: Growth inhibition of human HCT116 cells at 10 uM after 48 hrs by coulter counter method; settings: HCT-116, 48 h, read-out: GI; method in brief: as §1
HCT-15 = experiment: Growth inhibition of human HCT15 cells at 10 uM after 48 hrs by coulter counter method; settings: HCT-15, 48 h, read-out: GI; method in brief: as §1
HT-29 = experiment: Growth inhibition of human HT-29 cells at 10 uM after 48 hrs by coulter counter method; settings: HT-29, 48 h, read-out: GI; method in brief: as §1
KM12 = experiment: Growth inhibition of human KM12 cells at 10 uM after 48 hrs by coulter counter method; settings: KM12, 48 h, read-out: GI; method in brief: as §1
SF-268 = experiment: Growth inhibition of human SF268 cells at 10 uM after 48 hrs by coulter counter method; settings: SF-268, 48 h, read-out: GI; method in brief: as §1
SF-295 = experiment: Growth inhibition of human SF295 cells at 10 uM after 48 hrs by coulter counter method; settings: SF-295, 48 h, read-out: GI; method in brief: as §1
SNB-19 = experiment: Growth inhibition of human SNB19 cells at 10 uM after 48 hrs by coulter counter method; settings: SNB-19, 48 h, read-out: GI; method in brief: as §1
SNB-75 = experiment: Growth inhibition of human SNB75 cells at 10 uM after 48 hrs by coulter counter method; settings: SNB-75, 48 h, read-out: GI; method in brief: as §1
U-251 = experiment: Growth inhibition of human U251 cells at 10 uM after 48 hrs by coulter counter method; settings: U-251, 48 h, read-out: GI; method in brief: as §1
LOX IMVI = experiment: Growth inhibition of human LOXIMVI cells at 10 uM after 48 hrs by coulter counter method; settings: read-out: GI; method in brief: as §1
Malme-3M = experiment: Growth inhibition of human MALME-3M cells at 10 uM after 48 hrs by coulter counter method; settings: read-out: GI; method in brief: as §1
M14 = experiment: Growth inhibition of human M14 cells at 10 uM after 48 hrs by coulter counter method; settings: M14, 48 h, read-out: GI; method in brief: as §1
MDA-MB-435 = experiment: Growth inhibition of human MDA-MB-435 cells at 10 uM after 48 hrs by coulter counter method; settings: MDA-MB-435, 48 h, read-out: GI; method in brief: as §1
SK-MEL-2 = experiment: Growth inhibition of human SK-MEL-2 cells at 10 uM after 48 hrs by coulter counter method; settings: SK-MEL-2, 48 h, read-out: GI; method in brief: as §1
SK-MEL-28 = experiment: Growth inhibition of human SK-MEL-28 cells at 10 uM after 48 hrs by coulter counter method; settings: SK-MEL-28, 48 h, read-out: GI; method in brief: as §1
SK-MEL-5 = experiment: Growth inhibition of human SK-MEL-5 cells at 10 uM after 48 hrs by coulter counter method; settings: SK-MEL-5, 48 h, read-out: GI; method in brief: as §1
UACC-257 = experiment: Growth inhibition of human UACC257 cells at 10 uM after 48 hrs by coulter counter method; settings: UACC-257, 48 h, read-out: GI; method in brief: as §1
UACC-62 = experiment: Growth inhibition of human UACC62 cells at 10 uM after 48 hrs by coulter counter method; settings: UACC-62, 48 h, read-out: GI; method in brief: as §1
IGROV-1 = experiment: Growth inhibition of human IGROV1 cells at 10 uM after 48 hrs by coulter counter method; settings: IGROV-1, 48 h, read-out: GI; method in brief: as §1
OVCAR-8 = experiment: Growth inhibition of human OVCAR8 cells at 10 uM after 48 hrs by coulter counter method; settings: OVCAR-8, 48 h, read-out: GI; method in brief: as §1
NCI/ADR-RES = experiment: Growth inhibition of human NCI/ADR-RES cells at 10 uM after 48 hrs by coulter counter method; settings: read-out: GI; method in brief: as §1
786-0 = experiment: Growth inhibition of human 786-0 cells at 10 uM after 48 hrs by coulter counter method; settings: 786-0, 48 h, read-out: GI; method in brief: as §1
A498 = experiment: Growth inhibition of human A498 cells at 10 uM after 48 hrs by coulter counter method; settings: A498, 48 h, read-out: GI; method in brief: as §1
ACHN = experiment: Growth inhibition of human ACHN cells at 10 uM after 48 hrs by coulter counter method; settings: read-out: GI; method in brief: as §1
CAKI-1 = experiment: Growth inhibition of human Caki1 cells at 10 uM after 48 hrs by coulter counter method; settings: CAKI-1, 48 h, read-out: GI; method in brief: as §1
SN12C = experiment: Growth inhibition of human SN12C cells at 10 uM after 48 hrs by coulter counter method; settings: read-out: GI; method in brief: as §1
TK-10 = experiment: Growth inhibition of human TK10 cells at 10 uM after 48 hrs by coulter counter method; settings: TK-10, 48 h, read-out: GI; method in brief: as §1
UO-31 = experiment: Growth inhibition of human UO31 cells at 10 uM after 48 hrs by coulter counter method; settings: UO-31, 48 h, read-out: GI; method in brief: as §1
PC-3 = experiment: Growth inhibition of human PC3 cells at 10 uM after 48 hrs by coulter counter method; settings: PC-3, 48 h, read-out: GI; method in brief: as §1
MCF7 = experiment: Growth inhibition of human MCF7 cells at 10 uM after 48 hrs by coulter counter method; settings: MCF7, 48 h, read-out: GI; method in brief: as §1
BT-549 = experiment: Growth inhibition of human BT549 cells at 10 uM after 48 hrs by coulter counter method; settings: BT-549, 48 h, read-out: GI; method in brief: as §1
T47D = experiment: Growth inhibition of human T47D cells at 10 uM after 48 hrs by coulter counter method; settings: read-out: GI; method in brief: as §1
MDA-MB-468 = experiment: Growth inhibition of human MDA-MB-468 cells at 10 uM after 48 hrs by coulter counter method; settings: MDA-MB-468, 48 h, read-out: GI; method in brief: as §1

For `O=C1CN2N=C(c3ccccc3)OC2=N1`, the inhibition of growth at 10 µM (CCRF-CEM) was less than 10%, the inhibition of growth at 10 µM (HL-60(TB)) was less than 10% and the inhibition of growth at 10 µM (K562) was less than 10%. The inhibition of growth at 10 µM (MOLT-4) was less than 10%, the inhibition of growth at 10 µM (RPMI-8226) was less than 10% and the inhibition of growth at 10 µM (SR) was less than 10%. For the same compound, the inhibition of growth at 10 µM (A549) was less than 10%, the inhibition of growth at 10 µM (EKVX) was less than 10% and the inhibition of growth at 10 µM (NCI-H226) was less than 10%. The inhibition of growth at 10 µM (NCI-H23) was less than 10%, the inhibition of growth at 10 µM (NCI-H322M) was less than 10% and the inhibition of growth at 10 µM (NCI-H522) was less than 10%. For the same compound, the inhibition of growth at 10 µM (HCT-116) was less than 10%, the inhibition of growth at 10 µM (HCT-15) was less than 10% and the inhibition of growth at 10 µM (HT-29) was less than 10%. For the same compound, the inhibition of growth at 10 µM (KM12) was less than 10%, the inhibition of growth at 10 µM (SF-268) was less than 10% and the inhibition of growth at 10 µM (SF-295) was 14.7%. It also gave an inhibition of growth at 10 µM (SNB-19) of less than 10%, an inhibition of growth at 10 µM (SNB-75) of less than 10% and an inhibition of growth at 10 µM (U-251) of less than 10%. It also gave an inhibition of growth at 10 µM (LOX IMVI) of less than 10%, an inhibition of growth at 10 µM (Malme-3M) of less than 10% and an inhibition of growth at 10 µM (M14) of less than 10%. For the same compound, the inhibition of growth at 10 µM (MDA-MB-435) was less than 10%, the inhibition of growth at 10 µM (SK-MEL-2) was less than 10% and the inhibition of growth at 10 µM (SK-MEL-28) was less than 10%. For the same compound, the inhibition of growth at 10 µM (SK-MEL-5) was less than 10%, the inhibition of growth at 10 µM (UACC-257) was less than 10% and the inhibition of growth at 10 µM (UACC-62) was less than 10%. It also gave an inhibition of growth at 10 µM (IGROV-1) of less than 10%, an inhibition of growth at 10 µM (OVCAR-8) of less than 10% and an inhibition of growth at 10 µM (NCI/ADR-RES) of less than 10%. It also gave an inhibition of growth at 10 µM (786-0) of less than 10%, an inhibition of growth at 10 µM (A498) of 10.9% and an inhibition of growth at 10 µM (ACHN) of less than 10%. The inhibition of growth at 10 µM (CAKI-1) was 21.2%, the inhibition of growth at 10 µM (SN12C) was less than 10% and the inhibition of growth at 10 µM (TK-10) was less than 10%. It also gave an inhibition of growth at 10 µM (UO-31) of 20.4%, an inhibition of growth at 10 µM (PC-3) of less than 10% and an inhibition of growth at 10 µM (MCF7) of less than 10%. The inhibition of growth at 10 µM (BT-549) was less than 10%, the inhibition of growth at 10 µM (T47D) was less than 10% and the inhibition of growth at 10 µM (MDA-MB-468) was less than 10%.
